In article PMC7138392 (Industrial Crops and Products, 2019):

Test: Cytotoxicity in MDCK cells
Format: cell-based, Canine
Details: dog
Summary of the method: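 MDCK cells (1 × 10^5/well) grown 24 h at 37 °C, 5% CO2, then washed twice with PBS pH 7.20. Exposed to test compound at 100 to 3.12 μM in p-MEM for 72 h at 37 °C, 5% CO2. Fixed, stained with 0.40% crystal violet in methanol, A490 read. Viability expressed relative to untreated cell control; CC50 by regression. Triplicate.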

With `CCC(CC)O[C@@H]1C=C(C(=O)O)C[C@H](N)[C@H]1NC(C)=O` [OC, Oseltamivir carboxylate] the CC50 at 72 h was > 100 µM.
